{"source": "ChEMBL document CHEMBL3797202", "about": "“Novel Oxindole Sulfonamides and Sulfamides: EPZ031686, the First Orally Bioavailable Small Molecule SMYD3 Inhibitor” (ACS Med Chem Lett, 2016)", "key": {"[1]": {"molecular_target": "T1, Histone-lysine N-methyltransferase EHMT2 (Homo sapiens) (UniProt Q96KQ7)", "T1 sequence (whole entry)": "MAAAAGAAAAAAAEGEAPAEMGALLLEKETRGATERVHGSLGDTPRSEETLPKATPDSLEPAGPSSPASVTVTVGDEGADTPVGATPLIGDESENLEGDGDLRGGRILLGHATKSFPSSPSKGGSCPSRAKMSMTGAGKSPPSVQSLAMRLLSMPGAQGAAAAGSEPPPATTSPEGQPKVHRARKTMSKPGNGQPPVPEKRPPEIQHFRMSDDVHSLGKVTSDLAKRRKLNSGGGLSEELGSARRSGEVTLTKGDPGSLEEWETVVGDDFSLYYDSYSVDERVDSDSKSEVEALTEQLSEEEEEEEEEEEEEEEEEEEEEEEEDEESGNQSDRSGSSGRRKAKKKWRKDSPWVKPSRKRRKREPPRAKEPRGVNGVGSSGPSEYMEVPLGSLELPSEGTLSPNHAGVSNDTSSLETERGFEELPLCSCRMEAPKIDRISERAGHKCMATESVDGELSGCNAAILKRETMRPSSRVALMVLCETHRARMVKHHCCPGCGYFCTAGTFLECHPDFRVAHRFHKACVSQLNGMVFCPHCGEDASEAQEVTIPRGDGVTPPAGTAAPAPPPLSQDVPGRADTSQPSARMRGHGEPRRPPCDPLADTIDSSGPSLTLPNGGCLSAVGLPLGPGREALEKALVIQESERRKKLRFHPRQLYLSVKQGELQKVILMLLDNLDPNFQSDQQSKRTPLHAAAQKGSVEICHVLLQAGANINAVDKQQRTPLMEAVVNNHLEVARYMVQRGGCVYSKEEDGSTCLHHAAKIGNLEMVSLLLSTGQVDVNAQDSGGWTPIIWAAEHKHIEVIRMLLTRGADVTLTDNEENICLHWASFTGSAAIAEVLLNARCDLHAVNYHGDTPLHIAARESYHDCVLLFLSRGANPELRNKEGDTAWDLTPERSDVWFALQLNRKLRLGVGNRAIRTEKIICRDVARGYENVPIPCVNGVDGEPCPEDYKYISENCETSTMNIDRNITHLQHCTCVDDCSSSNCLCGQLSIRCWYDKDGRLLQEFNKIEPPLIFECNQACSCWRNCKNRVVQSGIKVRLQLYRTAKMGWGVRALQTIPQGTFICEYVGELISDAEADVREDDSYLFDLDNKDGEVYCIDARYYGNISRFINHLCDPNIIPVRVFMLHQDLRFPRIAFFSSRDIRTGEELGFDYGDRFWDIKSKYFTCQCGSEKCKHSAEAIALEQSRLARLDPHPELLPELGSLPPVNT", "assay": "Inhibition of EHMT2 (unknown origin) at 10 uM relative to control"}, "[2]": {"molecular_target": "Histone-lysine N-methyltransferase PRDM9 (Homo sapiens) (UniProt Q9NQV7)", "sequence (Q9NQV7 whole entry)": "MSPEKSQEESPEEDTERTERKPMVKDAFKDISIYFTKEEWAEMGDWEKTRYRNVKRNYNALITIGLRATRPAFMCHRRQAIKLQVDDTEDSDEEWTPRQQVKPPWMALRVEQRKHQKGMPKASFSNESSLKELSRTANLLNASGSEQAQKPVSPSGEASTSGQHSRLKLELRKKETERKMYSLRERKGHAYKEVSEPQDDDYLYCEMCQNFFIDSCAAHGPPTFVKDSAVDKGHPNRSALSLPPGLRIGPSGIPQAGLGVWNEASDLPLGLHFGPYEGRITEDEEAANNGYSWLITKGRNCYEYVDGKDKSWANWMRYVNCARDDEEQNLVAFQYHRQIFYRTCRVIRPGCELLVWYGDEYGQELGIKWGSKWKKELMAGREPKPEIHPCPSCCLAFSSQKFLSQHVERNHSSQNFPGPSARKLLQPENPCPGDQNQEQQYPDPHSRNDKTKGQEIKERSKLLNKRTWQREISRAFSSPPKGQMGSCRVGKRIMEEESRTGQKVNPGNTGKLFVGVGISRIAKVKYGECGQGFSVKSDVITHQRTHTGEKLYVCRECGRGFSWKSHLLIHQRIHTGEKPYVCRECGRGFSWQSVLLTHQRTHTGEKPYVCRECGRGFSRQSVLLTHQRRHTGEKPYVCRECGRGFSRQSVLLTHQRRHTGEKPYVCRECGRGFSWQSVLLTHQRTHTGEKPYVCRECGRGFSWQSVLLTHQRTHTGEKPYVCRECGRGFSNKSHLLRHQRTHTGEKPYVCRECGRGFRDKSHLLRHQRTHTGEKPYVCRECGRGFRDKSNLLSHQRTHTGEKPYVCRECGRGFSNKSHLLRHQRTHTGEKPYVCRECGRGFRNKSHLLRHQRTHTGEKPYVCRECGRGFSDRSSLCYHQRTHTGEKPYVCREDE", "assay": "Inhibition of PRDM9 (unknown origin) at 10 uM relative to control"}, "[3]": {"molecular_target": "Protein arginine N-methyltransferase 8 (Homo sapiens) (UniProt Q9NR22)", "sequence (Q9NR22 2-394 limits assumed)": "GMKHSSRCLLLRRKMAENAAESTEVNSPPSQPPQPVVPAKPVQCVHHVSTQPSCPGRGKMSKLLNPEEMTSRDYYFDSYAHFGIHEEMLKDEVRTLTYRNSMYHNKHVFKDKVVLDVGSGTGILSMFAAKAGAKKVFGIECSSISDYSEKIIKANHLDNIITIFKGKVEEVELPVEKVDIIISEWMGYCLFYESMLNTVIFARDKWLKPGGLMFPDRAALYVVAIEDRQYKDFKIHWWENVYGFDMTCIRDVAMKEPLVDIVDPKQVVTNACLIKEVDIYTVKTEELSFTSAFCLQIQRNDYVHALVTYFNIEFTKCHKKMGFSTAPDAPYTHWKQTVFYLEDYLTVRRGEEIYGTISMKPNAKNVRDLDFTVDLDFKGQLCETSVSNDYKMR", "assay": "Inhibition of PRMT8 (unknown origin) at 10 uM relative to control"}, "[4]": {"molecular_target": "T2, Histone-lysine N-methyltransferase SUV39H1 (Homo sapiens) (UniProt O43463)", "T2 sequence (whole entry)": "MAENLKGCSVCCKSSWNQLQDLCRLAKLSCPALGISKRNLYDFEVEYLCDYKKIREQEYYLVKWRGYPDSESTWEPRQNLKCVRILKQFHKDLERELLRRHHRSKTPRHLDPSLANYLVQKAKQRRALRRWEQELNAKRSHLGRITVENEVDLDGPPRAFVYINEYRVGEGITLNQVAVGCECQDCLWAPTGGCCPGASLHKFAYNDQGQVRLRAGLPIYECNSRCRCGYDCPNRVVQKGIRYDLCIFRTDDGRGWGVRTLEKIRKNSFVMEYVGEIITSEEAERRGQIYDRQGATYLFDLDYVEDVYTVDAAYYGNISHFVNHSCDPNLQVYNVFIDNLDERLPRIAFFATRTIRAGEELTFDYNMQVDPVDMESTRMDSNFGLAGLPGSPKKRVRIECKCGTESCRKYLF", "assay": "Inhibition of SUV39H1 (unknown origin) at 10 uM relative to control"}, "[5]": {"assay": "Apparent permeability in human Caco2 cells at 10 uM incubated for 120 mins by LC-MS/MS analysis", "format": "ADME, cell-based", "details": "Caco-2", "summary_of_the_method": "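Caco-2 cell monolayers; permeability measured in the apical-to-basolateral direction, with an efflux ratio also determined.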"}}}
{"smiles": "O=C1Cc2cc(C(=O)N[C@H]3C[C@H]4CC[C@@H](C3)N4S(=O)(=O)N3CCC(NCc4ccccc4)CC3)c(Cl)cc2N1", "values": [{"measurement": "inhibition", "setting": "[1]", "value": "< 30", "unit": "%"}, {"measurement": "inhibition", "setting": "[2]", "value": "< 30", "unit": "%"}, {"measurement": "inhibition", "setting": "[3]", "value": "< 30", "unit": "%"}, {"measurement": "inhibition", "setting": "[4]", "value": "< 30", "unit": "%"}, {"measurement": "Papp at 2 h, 10 µM", "setting": "[5]", "value": 0.34, "unit": "×10⁻⁶ cm/s"}]}
{"smiles": "O=C1Cc2cc(C(=O)N[C@H]3C[C@H]4CC[C@@H](C3)N4S(=O)(=O)CC3CCN(CCCC(F)(F)F)CC3)c(Cl)cc2N1", "values": [{"measurement": "inhibition", "setting": "[1]", "value": "< 30", "unit": "%"}, {"measurement": "inhibition", "setting": "[2]", "value": "< 30", "unit": "%"}, {"measurement": "inhibition", "setting": "[3]", "value": "< 30", "unit": "%"}, {"measurement": "inhibition", "setting": "[4]", "value": "< 30", "unit": "%"}, {"measurement": "Papp at 2 h, 10 µM", "setting": "[5]", "value": 0.64, "unit": "×10⁻⁶ cm/s"}]}
